Assay results as given in ChEMBL document CHEMBL2406932, “Heteroaromatic and aniline derivatives of piperidines as potent ligands for vesicular acetylcholine transporter” (J Med Chem, 2013).

Assays:
Rattus norvegicus [1] = assay: Biodistribution in Sprague-Dawley rat brain stem at 350 uCi, iv after 30 mins in presence of cyclosporin A; type: ADME, organism-based; conditions: in vivo, 0.5 h
Lung [2] = assay: Biodistribution in Sprague-Dawley rat lung at 350 uCi, iv after 5 mins; type: ADME, organism-based; conditions: in vivo
Spleen [3] = assay: Biodistribution in Sprague-Dawley rat spleen at 350 uCi, iv after 30 mins in the presence of cyclosporin A; type: ADME, organism-based; conditions: in vivo, 0.5 h
Muscle tissue [4] = assay: Biodistribution in Sprague-Dawley rat muscle at 350 uCi, iv after 30 mins in presence of cyclosporin A; type: ADME, organism-based; conditions: in vivo, 0.5 h
Thalamus [5] = assay: Biodistribution in Sprague-Dawley rat thalamus at 350 uCi, iv after 30 mins; type: ADME, organism-based; conditions: in vivo, 0.5 h
Brain [6] = assay: Biodistribution in Sprague-Dawley rat brain at 350 uCi, iv after 30 mins in the presence of cyclosporin A; type: ADME, organism-based; conditions: in vivo, 0.5 h
Lung [7] = assay: Biodistribution in Sprague-Dawley rat lung at 350 uCi, iv after 30 mins in presence of cyclosporin A; type: ADME, organism-based; conditions: in vivo, 0.5 h
Kidney [8] = assay: Biodistribution in Sprague-Dawley rat kidney at 350 uCi, iv after 30 mins; type: ADME, organism-based; conditions: in vivo, 0.5 h
[9] = target: Sigma non-opioid intracellular receptor 1 (Cavia porcellus, UniProt Q60492); assay: Displacement of (+)- [3H]pentazocine from sigma 1 receptor expressed in guinea pig brain membrane homogenates by scintillation counting analysis; type: cell membranes
Cerebellum [10] = assay: Biodistribution in Sprague-Dawley rat cerebellum at 350 uCi, iv after 30 mins; type: ADME, organism-based; conditions: in vivo, 0.5 h
Macaca fascicularis = assay: Ratio of drug level in cynomolgus monkey […] at 5 to 7 mCi, iv after 70 mins; conditions: in vivo
Cerebellum [11] = assay: Biodistribution in Sprague-Dawley rat cerebellum at 350 uCi, iv after 30 mins in presence of cyclosporin A; type: ADME, organism-based; conditions: in vivo, 0.5 h
Liver [12] = assay: Biodistribution in Sprague-Dawley rat liver at 350 uCi, iv after 30 mins; type: ADME, organism-based; conditions: in vivo, 0.5 h
Liver [13] = assay: Biodistribution in Sprague-Dawley rat liver at 350 uCi, iv after 30 mins in presence of cyclosporin A; type: ADME, organism-based; conditions: in vivo, 0.5 h
Hippocampus [14] = assay: Biodistribution in Sprague-Dawley rat hippocampus at 350 uCi, iv after 30 mins in presence of cyclosporin A; type: ADME, organism-based; conditions: in vivo, 0.5 h
[15] = Displacement of [3H]DTG from sigma 2 receptor in rat liver membrane homogenates after 120 mins by scintillation counting analysis; type: cell membranes
Summary of the method: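 Rat liver membrane homogenate (~300 µg protein) with ~5 nM [3H]DTG plus 1 µM (+)-pentazocine to block sigma-1 sites, 120 min at room temperature, pH 7.4 Tris buffer. Nonspecific binding taken with 10 µM haloperidol. Filtration and scintillation counting.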

Muscle tissue [16] = assay: Biodistribution in Sprague-Dawley rat muscle at 350 uCi, iv after 5 mins; type: ADME, organism-based; conditions: in vivo
Brain [17] = assay: (§1) Biodistribution in Sprague-Dawley rat brain at 350 uCi, iv after 30 mins; type: ADME, organism-based; conditions: in vivo, 0.5 h
Kidney [18] = assay: Biodistribution in Sprague-Dawley rat kidney at 350 uCi, iv after 5 mins; type: ADME, organism-based; conditions: in vivo
Rattus norvegicus [19] = assay: Biodistribution in Sprague-Dawley rat fat at 350 uCi, iv after 30 mins; type: ADME, organism-based, Adipose tissue; conditions: in vivo, 0.5 h
Rattus norvegicus [20] = assay: Biodistribution in Sprague-Dawley rat fat at 350 uCi, iv after 30 mins in the presence of cyclosporin A; type: ADME, organism-based, Adipose tissue; conditions: in vivo, 0.5 h
Spleen [21] = assay: Biodistribution in Sprague-Dawley rat spleen at 350 uCi, iv after 30 mins; type: ADME, organism-based; conditions: in vivo, 0.5 h
Thalamus [22] = assay: Biodistribution in Sprague-Dawley rat thalamus at 350 uCi, iv after 30 mins in presence of cyclosporin A; type: ADME, organism-based; conditions: in vivo, 0.5 h
Muscle tissue [23] = assay: Biodistribution in Sprague-Dawley rat muscle at 350 uCi, iv after 30 mins; type: ADME, organism-based; conditions: in vivo, 0.5 h
Liver [24] = assay: Biodistribution in Sprague-Dawley rat liver at 350 uCi, iv after 5 mins; type: ADME, organism-based; conditions: in vivo
Pancreas [25] = assay: Biodistribution in Sprague-Dawley rat pancreas at 350 uCi, iv after 30 mins; type: ADME, organism-based; conditions: in vivo, 0.5 h
Cortex [26] = assay: Biodistribution in Sprague-Dawley rat cortex at 350 uCi, iv after 30 mins; type: ADME, organism-based; conditions: in vivo, 0.5 h
Brain [27] = assay: as §1; type: ADME, organism-based; conditions: in vivo, 0.5 h; remark: listed apart in the source
Rattus norvegicus [28] = assay: Biodistribution in Sprague-Dawley rat brain stem at 350 uCi, iv after 30 mins; type: ADME, organism-based; conditions: in vivo, 0.5 h
Cortex [29] = assay: Biodistribution in Sprague-Dawley rat cortex at 350 uCi, iv after 30 mins in presence of cyclosporin A; type: ADME, organism-based; conditions: in vivo, 0.5 h
Blood [30] = assay: Biodistribution in Sprague-Dawley rat blood at 350 uCi, iv after 30 mins; type: ADME, organism-based; conditions: in vivo, 0.5 h
Striatum [31] = assay: Biodistribution in Sprague-Dawley rat striatum at 350 uCi, iv after 30 mins in presence of cyclosporin A; type: ADME, organism-based; conditions: in vivo, 0.5 h
[32] = Biodistribution in cynomolgus monkey striatum at 5 to 7 mCi, iv after 10 mins by microPET analysis; type: ADME, organism-based, Macaca fascicularis; conditions: in vivo
Summary of the method: (§2)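 Male cynomolgus monkeys (4–6 kg) were fasted 12 h, induced with ketamine (10 mg/kg) and glycopyrrolate (0.13 mg/kg) i.m., intubated and kept on 0.75–2.0% isoflurane. After attenuation-correction transmission scans, 5–7 mCi of tracer was given via venous catheter and a 100 min dynamic microPET scan was acquired. MRI-coregistered regions of interest yielded time-activity curves; n = 3.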

Brain [33] = assay: Ratio of drug uptake in Sprague-Dawley rat brain in absence of cyclosporin A to drug uptake in Sprague-Dawley rat brain in presence of cyclosporin A; type: ADME, tissue-based; conditions: in vivo
Summary of the method: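 Cyclosporine A (Sandimmune diluted 1:1 with saline) was given i.v. at 25 mg/kg 30 min before the radioligand. Rats were euthanized 30 min after tracer injection. Groups were compared with controls by Student t test (n=4).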

Heart [34] = assay: Biodistribution in Sprague-Dawley rat heart at 350 uCi, iv after 30 mins; type: ADME, organism-based; conditions: in vivo, 0.5 h
Blood [35] = assay: Biodistribution in Sprague-Dawley rat blood at 350 uCi, iv after 5 mins; type: ADME, organism-based; conditions: in vivo
Spleen [36] = assay: Biodistribution in Sprague-Dawley rat spleen at 350 uCi, iv after 5 mins; type: ADME, organism-based; conditions: in vivo
Kidney [37] = assay: Biodistribution in Sprague-Dawley rat kidney at 350 uCi, iv after 30 mins in the presence of cyclosporin A; type: ADME, organism-based; conditions: in vivo, 0.5 h
[38] = target: T1, Vesicular acetylcholine transporter (Homo sapiens, UniProt Q16572); assay: Displacement of (-)-[3H]vesamicol from human VAChT expressed in rat PC12 cell membrane after 20 hrs; type: cell membranes, PC-12
T1 sequence (Q16572 whole entry): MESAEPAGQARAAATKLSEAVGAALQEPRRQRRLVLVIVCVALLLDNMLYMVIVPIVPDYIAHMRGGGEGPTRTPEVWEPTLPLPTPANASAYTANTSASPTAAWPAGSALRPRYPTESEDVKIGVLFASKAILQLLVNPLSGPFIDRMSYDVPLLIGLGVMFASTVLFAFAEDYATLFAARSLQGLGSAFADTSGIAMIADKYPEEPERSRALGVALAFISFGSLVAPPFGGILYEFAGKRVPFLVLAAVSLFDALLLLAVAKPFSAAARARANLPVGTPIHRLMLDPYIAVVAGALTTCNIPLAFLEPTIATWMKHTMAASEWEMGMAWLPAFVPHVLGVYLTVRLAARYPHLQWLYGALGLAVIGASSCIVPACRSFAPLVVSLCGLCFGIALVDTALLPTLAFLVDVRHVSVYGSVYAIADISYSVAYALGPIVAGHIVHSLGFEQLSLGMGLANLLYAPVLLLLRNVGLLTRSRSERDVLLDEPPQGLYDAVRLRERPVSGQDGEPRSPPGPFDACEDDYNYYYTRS

Heart [39] = assay: Biodistribution in Sprague-Dawley rat heart at 350 uCi, iv after 5 mins; type: ADME, organism-based; conditions: in vivo
Brain [40] = assay: Biodistribution in Sprague-Dawley rat brain at 350 uCi, iv after 30 mins in presence of cyclosporin A; type: ADME, organism-based; conditions: in vivo, 0.5 h
Pancreas [41] = assay: Biodistribution in Sprague-Dawley rat pancreas at 350 uCi, iv after 30 mins in the presence of cyclosporin A; type: ADME, organism-based; conditions: in vivo, 0.5 h
Blood [42] = assay: Biodistribution in Sprague-Dawley rat blood at 350 uCi, iv after 30 mins in presence of cyclosporin A; type: ADME, organism-based; conditions: in vivo, 0.5 h
Heart [43] = assay: Biodistribution in Sprague-Dawley rat heart at 350 uCi, iv after 30 mins in presence of cyclosporin A; type: ADME, organism-based; conditions: in vivo, 0.5 h
Pancreas [44] = assay: Biodistribution in Sprague-Dawley rat pancreas at 350 uCi, iv after 5 mins; type: ADME, organism-based; conditions: in vivo
[45] = Biodistribution in cynomolgus monkey striatum at 5 to 7 mCi, iv up to 100 mins by microPET analysis; type: ADME, organism-based, Macaca fascicularis; conditions: in vivo; summary of the method: as §2
Rattus norvegicus [46] = assay: Biodistribution in Sprague-Dawley rat fat at 350 uCi, iv after 5 mins; type: ADME, organism-based, Adipose tissue; conditions: in vivo
Striatum [47] = assay: Biodistribution in Sprague-Dawley rat striatum at 350 uCi, iv after 30 mins; type: ADME, organism-based; conditions: in vivo, 0.5 h
Lung [48] = assay: Biodistribution in Sprague-Dawley rat lung at 350 uCi, iv after 30 mins; type: ADME, organism-based; conditions: in vivo, 0.5 h
Hippocampus [49] = assay: Biodistribution in Sprague-Dawley rat hippocampus at 350 uCi, iv after 30 mins; type: ADME, organism-based; conditions: in vivo, 0.5 h
Brain [50] = assay: Biodistribution in Sprague-Dawley rat brain at 350 uCi, iv after 5 mins; type: ADME, organism-based; conditions: in vivo

Sigma non-opioid intracellular receptor 1, sequence (Q60492 whole entry): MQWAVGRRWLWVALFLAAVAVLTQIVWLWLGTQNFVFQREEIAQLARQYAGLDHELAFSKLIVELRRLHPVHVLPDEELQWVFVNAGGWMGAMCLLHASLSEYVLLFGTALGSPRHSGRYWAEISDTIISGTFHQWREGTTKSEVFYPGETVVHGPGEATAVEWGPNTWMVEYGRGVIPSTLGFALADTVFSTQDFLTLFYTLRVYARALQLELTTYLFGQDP

[11CH3]Nc1ccc(C(=O)C2CCN([C@H]3Cc4ccccc4C[C@@H]3O)CC2)cc1
Drug uptake (Rattus norvegicus [1]): 0.577 % ID/g | Drug uptake (Lung [2]): 1.77 % ID/g | Drug uptake (Spleen [3]): Active | Drug uptake (Muscle tissue [4]): Active | Drug uptake (Thalamus [5]): 0.293 % ID/g | Drug uptake (Brain [6]): Active | Drug uptake (Lung [7]): Active | Drug uptake (Kidney [8]): Active | Ki [9]: 992 nM | Drug uptake (Cerebellum [10]): 0.157 % ID/g | Ratio (Macaca fascicularis): > 2.5 | Drug uptake (Cerebellum [11]): 0.404 % ID/g | Drug uptake (Liver [12]): 2.44 % ID/g | Drug uptake (Liver [13]): Active | Drug uptake (Hippocampus [14]): 0.562 % ID/g | Ki [15]: 11.4 µM | Drug uptake (Muscle tissue [16]): 0.22 % ID/g | Drug uptake (Brain [17]): 0.272 % ID/g | Drug uptake (Kidney [18]): 1.47 % ID/g | Drug uptake (Rattus norvegicus [19]): Active | Drug uptake (Rattus norvegicus [20]): Active | Drug uptake (Spleen [21]): Active | Drug uptake (Thalamus [22]): 0.6 % ID/g | Drug uptake (Muscle tissue [23]): Active | Drug uptake (Liver [24]): 3.45 % ID/g | Drug uptake (Pancreas [25]): Active | Drug uptake (Cortex [26]): 0.262 % ID/g | Drug uptake (Brain [27]): Active | Drug uptake (Rattus norvegicus [28]): 0.245 % ID/g | Drug uptake (Cortex [29]): 0.637 % ID/g | Drug uptake (Blood [30]): Active | Drug uptake (Striatum [31]): 1.02 % ID/g | Drug uptake [32]: Active | Ratio (Brain [33]): 2.2 | Drug uptake (Heart [34]): Active | Drug uptake (Blood [35]): 0.34 % ID/g | Drug uptake (Spleen [36]): 1.19 % ID/g | Drug uptake (Kidney [37]): 1.21 % ID/g | Ki [38]: 0.78 nM | Drug uptake (Heart [39]): 0.49 % ID/g | Drug uptake (Brain [40]): 0.596 % ID/g | Drug uptake (Pancreas [41]): Active | Drug uptake (Blood [42]): Active | Drug uptake (Heart [43]): Active | Drug uptake (Pancreas [44]): 0.89 % ID/g | Drug uptake [45]: Active | Drug uptake (Rattus norvegicus [46]): 0.18 % ID/g | Drug uptake (Striatum [47]): 0.593 % ID/g | Drug uptake (Lung [48]): Active | Drug uptake (Hippocampus [49]): 0.265 % ID/g | Drug uptake (Brain [50]): 0.57 % ID/g
